Results published in ChEMBL document CHEMBL3272232, “Inhibitors of folate biosynthesis. 1. Inhibition of dihydroneopterin aldolase by pteridine derivatives” (J Med Chem, 1977).
Values after ≈ are worked out from the molar mass of the structure shown.

tested on: Escherichia coli; experiment: Inhibition of Escherichia coli dihydroneopterin aldolase assessed as [14C]glycolaldehyde formation using [14C]neopterin substrate by scintillation counting
How it was run: (§1)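 Enzyme from E. coli B grown in corn steep liquor medium with methionine and glutamic acid, homogenized, cleared of debris and heat-treated. Substrate is 14C-neopterin with unlabeled neopterin, reduced by dithionite to dihydroneopterin in ammonium acetate pH 9.6 with EDTA and mercaptoethanol. Test pteridines are dithionite-reduced. Incubation runs 30 min at 37 °C in the dark and is stopped with Norit A in 2 N acetic acid. The supernatant is scintillation counted.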

| SMILES | ID50 |
| --- | --- |
| Nc1nc(O)c2c(n1)NCC(CCCc1ccccc1)=N2 | > 50 µg/mL |
| OCC1=Nc2c(O)nc(S)nc2NC1 | > 50 µg/mL |
| Nc1nc(O)c2c(n1)NCC=N2 | > 50 µg/mL |
| Nc1nc(O)c2c(n1)NC(O)C(C(=O)O)=N2 (stereo unspecified) | > 50 µg/mL |
| CCOC(OCC)C1=Nc2c(O)nc(N)nc2NC1 | > 50 µg/mL |
| CC1=Nc2c(O)nc(N)nc2NC1 | > 50 µg/mL |
| NC(=O)C1=Nc2c(O)nc(N)nc2NC1 | 5 µg/mL (≈ 24 µM) |
| CC1(C)Nc2nc(N)nc(O)c2N=C1CO | 1 µg/mL (≈ 4.48 µM) |
| Nc1nc(O)c2c(n1)NC(CO)C=N2 (stereo unspecified) | > 50 µg/mL |
| Nc1nc(O)c2c(n1)NCC(C(=O)O)=N2 | > 50 µg/mL |
| Nc1nc(N)c2c(n1)NCC(CO)=N2 | > 50 µg/mL |
| Nc1nc2c(c(=O)[nH]1)N=C(CO)CN2 | 30 µg/mL (≈ 154 µM) |
| CCCCCCCCC1=Nc2c(O)nc(N)nc2NC1 | > 50 µg/mL |
| Nc1nc(O)c2c(n1)NCC(/C=N/O)=N2 | > 50 µg/mL |
| CC(C)C1=Nc2c(N)nc(N)nc2NC1C(C)C (stereo unspecified) | > 50 µg/mL |

tested on: Escherichia coli; experiment: Inhibition of Escherichia coli dihydroneopterin aldolase assessed as [14C]glycolaldehyde formation using [14C]neopterin substrate at 50 ug/ml by scintillation counting; how it was run: as §1

| SMILES | inhibition |
| --- | --- |
| Nc1nc2c(c(=O)[nH]1)N=C(C=O)CN2 | 75% |
